Experimental data published in paper PMC13435124 (The FASEB Journal, 2026).
Where a name gives a salt, the structure may show the parent alone.

System: Nrf2 activation in KeratinoSens cells
Test: KeratinoSens reporter gene assay
Assay type: cell-based
Conditions: 6 h
In short: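 KeratinoSens ARE-luciferase cells (passage ≤22) plated at 1.0 × 10^4 per well in triplicate; after 24 h switched to DMEM with 1% FBS, no geneticin. Wortmannin 500 nM added 1 h before test compound at 250 μM; DMF 50 μM as positive control; DMSO ≤0.1%. After 6 h, Alamar Blue (4 h, 37°C), then luciferase read as fold over DMSO. Three independent experiments in triplicate.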

Compound | Nrf2 activation (luciferase induction) (Iso 250 μM, DMF 50 μM) | effect on Iso-induced Nrf2 activation (Wortmannin 500 nM added 1 h before Iso 250 μM)
COC(=O)/C=C/C(=O)OC [DMF, Dimethyl fumarate] | induced Nrf2 activation | 
COC[C@H]1OC(=O)c2coc3c2[C@@]1(C)C1=C(C3=O)[C@@H]2CCC(=O)[C@@]2(C)C[C@H]1OC(C)=O [Wortmannin] |  | partially inhibited
